Bioassay records from PubChem.
Compounds with a hit are over-represented: about 3% of the library has one in this group of screens.
SR-BI DiI-HDL act = SR-BI HDL lipid transfer activation; CHO ldlA[mSR-BI] cells, DiI-HDL uptake fluorescence, 3 h; 100 = double the neutral-control signal; 0.096% of 320,000 active; activation, % at 12.5 µM;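 active = mean replicate activation of at least 60% and every replicate at or above 60%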;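 note: 0% = median plate neutral-control signal and 100% = twice that signal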
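Test system: SR-BI-overexpressing, LDLR-lacking CHO cells. Measured by: DiI fluorescence, bottom read. Medium: Ham's F12 with 0.5% BSA, HEPES 25 mM, pH 7.4. Timing: 3 h uptake period with compound, 37 °C.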
SR-BI DiI inh = inhibitors of mouse SR-BI mediated HDL lipid uptake; ldlA[mSR-BI] CHO cells, DiI-HDL uptake fluorescence, 3 h; inhibition, % at 12.5 µM; 0.96% of 320,000 active; AID 488896;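 active = mean replicate inhibition of at least 70% and a set share of replicates each scoring 70 or more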;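 note: 0% = median of neutral control wells and 100% = median of positive control wells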
Target sequence (Q61009 whole entry, looked up): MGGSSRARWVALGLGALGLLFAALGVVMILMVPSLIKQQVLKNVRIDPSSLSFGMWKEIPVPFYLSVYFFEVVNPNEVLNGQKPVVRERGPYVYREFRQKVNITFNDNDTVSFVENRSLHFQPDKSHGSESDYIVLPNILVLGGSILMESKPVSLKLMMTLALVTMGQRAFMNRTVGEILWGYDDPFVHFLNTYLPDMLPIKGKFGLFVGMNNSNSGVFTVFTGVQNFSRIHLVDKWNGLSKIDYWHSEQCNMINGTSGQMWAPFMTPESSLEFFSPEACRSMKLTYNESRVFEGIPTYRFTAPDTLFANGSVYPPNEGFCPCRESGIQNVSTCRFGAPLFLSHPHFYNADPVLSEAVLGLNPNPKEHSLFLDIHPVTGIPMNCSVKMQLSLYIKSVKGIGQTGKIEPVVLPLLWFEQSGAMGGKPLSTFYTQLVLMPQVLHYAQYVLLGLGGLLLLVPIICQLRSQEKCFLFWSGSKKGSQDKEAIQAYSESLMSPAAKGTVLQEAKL
TMEM16A act = activates or potentiates the mouse TMEM16A chloride channel; Q8BHY3; HEK293 TMEM16A/YFP-H148Q/I152L, iodide quench fluorescence; stronger effect = lower value; B-score at 10 µM; 0.3% of 340,000 active; AID 623877;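 active = fluorescence-ratio B-score plate-corrected deviation score at least 3 library SD below zero, with starting fluorescence score within 5 deviations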;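 note: channel opened by trigger with iodide after compound preincubation; score built on the fluorescence ratio of max minus min over baseline; more negative score means more quench and so TMEM16A activation or potentiation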
FID counter = counter-screen for HCV NS3 helicase inhibitors: DNA intercalator displacement. 0.17% of 290,000 active. DNA fluorescent intercalator displacement, fluorescence. inhibition, % at 7.9 µM; in the data active = inhibition above about 37%;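 note: 0% = vehicle and 100% = reference compound; higher means more ethidium bromide displaced from hairpin DNA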
ANO1 block = blocks the mouse calcium-activated chloride channel TMEM16A; Q8BHY3; HEK293 TMEM16A/YFP iodide influx fluorescence, ionomycin; normalized B-score (activity score, 25-100; higher = stronger inhibition) at 10 µM; 1.2% of 310,000 active; AID 588511;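 active = ratio plate-corrected score three or more library SD toward inhibition, starting fluorescence score within five deviations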;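 note: score derived from kinetic fluorescence span divided by baseline fluorescence per well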
Kir21 block = inhibitors of mouse Kir2.1 inward-rectifier potassium channel; B-score at 10 µM; 0.85% of 310,000 active; HEK293-Kir2.1, FluxOR thallium flux fluorescence; stronger effect = lower value; P35561; AID 1672;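 active = fluorescence ratio B-score at or below minus 3 SD of library scores, with starting-brightness B-score within 2 SD, cut at about -4.2 in these data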;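 note: channel flux triggered by added potassium and thallium sulfate stimulus; B-score of peak minus minimum fluorescence over baseline after thallium stimulus; more negative B-score means stronger Kir2.1 block with less thallium influx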
DiI quench = counter-screen for SR-BI lipid transfer inhibitors: DiI fluorescence quenchers; shares compounds with SR-BI DiI inh; cell-free DiI-HDL fluorescence quenching, 30 min; AC50, µM (doses to about 35 µM), for inactives: at the highest dose activity change, negative = quenching; 20% of 470 active; AID 540326;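 active = quenching, a falling signal, with AC50 below a set limit tied to the top valid dose, actives reach about 32 µM in these data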
TMEM16A reconf = TMEM16A (mouse) chloride channel inhibition, re-confirmation; HEK293 TMEM16A/YFP-H148Q, iodide quench fluorescence; ionomycin added to raise cell calcium; AID 652189; inhibition, % at 10 µM; 39% of 2,300 active; shares compounds with ANO1 block;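 active = mean duplicate percent inhibition, scaled so buffer wells are 0 and the reference blocker 100, over three buffer SD above buffer mean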
HEK293 Ca mobil = counter-screen for TMEM16A inhibitors: effect on calcium mobilization | shares compounds with ANO1 block | TMEM16A/YFP HEK293, Fluo4 calcium mobilization | calcium response (% of ionomycin), % at 10 µM | 2% of 2,300 active | AID 652231;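 active = duplicate-averaged calcium signal over 20% of the ionomycin maximum, relative to buffer baseline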;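 note: each well's signal is peak minus trough fluorescence divided by its pre-addition baseline; 0% = buffer wells and 100% = ionomycin wells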
YFP-HEK293 quench = acts in parental YFP-HEK293 cells lacking TMEM16A, counter-screen. 2,300 tested, under 10 active. shares compounds with ANO1 block. AID 652233. YFP ratio F(max-min)/F0 at 10 µM. iodide YFP quench, ionomycin;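 active = yellow fluorescent protein signal ratio exceeding the buffer control mean by over 5 SD of those controls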;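 note: ratio is mean of duplicate wells from kinetic YFP trace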
ClC-1 inh = blocks the rat ClC-1 voltage-dependent chloride channel; shares compounds with ANO1 block; CHO ClC-1-YFP, iodide influx fluorescence quench; iodide control reads 0, buffer control 100; 2,300 tested, under 10 active; ratio percent, % at 10 µM;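 active = duplicate-mean ratio percent above the mean of iodide-only control wells, which defines zero, plus 5 of their SD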;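 note: higher percent means stronger block of ClC-1 iodide influx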
* hit, by the source's call.

What do the screens show for `O=c1c2cc(Br)ccc2nc(-c2ccc(Cl)cc2)n1O`?
SR-BI DiI-HDL act: 6; SR-BI DiI inh: -6; TMEM16A act: inactive; FID counter: -14; ANO1 block: 25*; Kir21 block: -1.7; TMEM16A reconf: 39%*; HEK293 Ca mobil: 110%*; YFP-HEK293 quench: -0.87; ClC-1 inh: -6

Results for COc1ccc(-c2nc(CN3CCN(c4ncnc5ccccc45)CC3)c(C)o2)c(OC)c1 ?
SR-BI DiI-HDL act: -72; SR-BI DiI inh: 72*; TMEM16A act: inactive; FID counter: -22; ANO1 block: 100*; Kir21 block: -2.6; DiI quench: -1%; TMEM16A reconf: 20%*; HEK293 Ca mobil: inactive; YFP-HEK293 quench: -1.1; ClC-1 inh: -15

What do the screens show for `Cn1c(C(=O)N2CCC(C(=O)N3CCN(Cc4ccc5c(c4)OCO5)CC3)CC2)cc2sccc21`?
SR-BI DiI-HDL act: -72; SR-BI DiI inh: 72*; TMEM16A act: inactive; FID counter: -25; ANO1 block: inactive; Kir21 block: 0.01; DiI quench: -3%

What do the screens show for `Cc1ccc(S(=O)(=O)N2[C@@H](c3ccccc3F)C(C(=O)O)=CC[C@H]2c2cccc(C)c2)cc1`?
SR-BI DiI-HDL act: -8; SR-BI DiI inh: 8; TMEM16A act: inactive; ANO1 block: inactive

What do the screens show for `O=[N+]([O-])c1ccc(O)c(-c2nc(-c3ccccc3)c(-c3cccs3)[nH]2)c1`?
SR-BI DiI-HDL act: -84; SR-BI DiI inh: 84*; TMEM16A act: inactive; FID counter: 20; ANO1 block: 25*; Kir21 block: 1.6; TMEM16A reconf: 67%*; HEK293 Ca mobil: inactive; YFP-HEK293 quench: -0.9; ClC-1 inh: -10

What do the screens show for `COCCN=C1N[C@@H](c2ccccc2)C(C(=O)OC)=C(C)N1Cc1ccccc1`?
SR-BI DiI-HDL act: 23; SR-BI DiI inh: -23; TMEM16A act: inactive; FID counter: 12; ANO1 block: inactive; Kir21 block: -2.8

What do the screens show for `COc1ccccc1NS(=O)(=O)c1cccc(NC(=O)Cc2cccs2)c1`?
SR-BI DiI-HDL act: 16; SR-BI DiI inh: -16; TMEM16A act: inactive; FID counter: -13; ANO1 block: inactive; Kir21 block: -1.5

What do the screens show for `CC#Cc1cc2c(cc1O)CCC1C2CCC2(C)C(O)CCC12` (stereo unspecified)?
SR-BI DiI-HDL act: -10; SR-BI DiI inh: 10; TMEM16A act: inactive

How did OC(COC(c1ccccc1)c1ccccc1)CN1CCN(c2cccc(Cl)c2)CC1 (stereo unspecified) do in these assays?
SR-BI DiI-HDL act: -2; SR-BI DiI inh: 2; TMEM16A act: inactive; FID counter: 13; ANO1 block: 25*; Kir21 block: 0.65; TMEM16A reconf: inactive; HEK293 Ca mobil: inactive; YFP-HEK293 quench: -0.9; ClC-1 inh: -10

What do the screens show for `COc1ccc(N(CC(=O)NC2CCCC2)C(=O)Cn2nnc(-c3ccc(C)cc3)n2)cc1`?
SR-BI DiI-HDL act: -8; SR-BI DiI inh: 8; TMEM16A act: inactive; FID counter: -30; ANO1 block: 25*; Kir21 block: 1; DiI quench: -3%; TMEM16A reconf: inactive; HEK293 Ca mobil: inactive; YFP-HEK293 quench: -0.93; ClC-1 inh: -4

How did Cc1nc(SCc2nc3ccc(Br)cc3[nH]2)c2oc3ccccc3c2n1 do in these assays?
SR-BI DiI-HDL act: 10; SR-BI DiI inh: -10; TMEM16A act: inactive

Results for CC(=O)Nc1cccc(NC(=O)c2ccc3c(c2)CCN3S(=O)(=O)c2ccccc2)c1 ?
SR-BI DiI-HDL act: -72; SR-BI DiI inh: inconclusive; TMEM16A act: inactive; FID counter: -18; ANO1 block: inactive; Kir21 block: -2.2; DiI quench: 0%

How did CCCCn1c(NC(=O)c2ccco2)c(S(=O)(=O)c2ccc(C)cc2)c2nc3ccccc3nc21 do in these assays?
SR-BI DiI-HDL act: -1; SR-BI DiI inh: 1; TMEM16A act: inactive; FID counter: -14; Kir21 block: 0.08

Results for CC(=O)c1c[nH]c2ccc(C)cc2c1=O ?
SR-BI DiI-HDL act: -2; SR-BI DiI inh: 6; TMEM16A act: inactive; FID counter: -1; ANO1 block: 100*; Kir21 block: -0.86; TMEM16A reconf: inactive; HEK293 Ca mobil: inactive; YFP-HEK293 quench: -0.89; ClC-1 inh: -9

How did CCc1cc2cc3c(cc2nc1SCC(=O)OC(C)C)OCO3 do in these assays?
SR-BI DiI-HDL act: -77; SR-BI DiI inh: 77*; TMEM16A act: inactive; FID counter: -5; ANO1 block: 100*; Kir21 block: 0.04; DiI quench: 4%; TMEM16A reconf: inactive; HEK293 Ca mobil: inactive; YFP-HEK293 quench: -1; ClC-1 inh: -16

Results for COc1ccc(Cl)cc1NC(=O)CN(C)C(=O)CN1C(=O)NC2(CCCC2)C1=O ?
SR-BI DiI-HDL act: 42; SR-BI DiI inh: -42; TMEM16A act: inactive; ANO1 block: inactive; Kir21 block: -0.97

What do the screens show for `COc1cccc(OCC(O)CNC(C)c2ccccc2)c1` (stereo unspecified)?
SR-BI DiI-HDL act: 11; SR-BI DiI inh: -11; TMEM16A act: inactive; FID counter: 8; ANO1 block: inactive; Kir21 block: -0.77
